Calls of active or inactive are those of the source.
How the values were obtained:
Mus musculus [1] = experiment: Antinociceptive activity in Swiss mouse assessed as inhibition of acetic acid-induced writhing response at 0.3 mg/kg, ip administered 30 mins prior to acetic acid-challenge measured for 20 mins; format: functional, organism-based; design: dose 0.3 mg/kg
Summary of the method: (§1)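 Doses of 0.3–10 mg/kg given ip in saline 30 min before ip acetic acid (0.8% v/v in saline, 10 mL/kg). Cumulative abdominal writhing counted over 20 min and presented in 2-min intervals. Six mice per group; representative of two experiments.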

Mus musculus [2] = experiment: Antinociceptive activity in ip dosed Swiss mouse assessed as inhibition of acetic acid-induced writhing response administered 30 mins prior to acetic acid-challenge measured for 20 mins; format: functional, organism-based; summary of the method: as §1
Mus musculus [3] = experiment: Antinociceptive activity in Swiss mouse assessed as inhibition of formalin-induced paw flinching at 10 mg/kg, ip administered 30 mins prior to formalin-challenge measured after 30 mins; format: functional, organism-based; design: dose 10 mg/kg
Summary of the method: (§2)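 Given ip 30 min before intraplantar formalin (25 μL of 1.5% in saline). Paw flinches and licking time recorded from 0 to 30 min in 5-min bins, covering the first (0–5 min) and second (10–30 min) phases. Six mice per group; representative of two experiments.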

Mus musculus [4] = experiment: Antinociceptive activity in Swiss mouse assessed as decrease in formalin-induced time spent for licking paw at 10 mg/kg, ip administered 30 mins prior to formalin-challenge measured after 30 mins; format: functional, organism-based; design: dose 10 mg/kg; summary of the method: as §2
Mus musculus [5] = experiment: Antinociceptive activity in Swiss mouse assessed as inhibition of carrageenan-induced thermal hyperalgesia at 3 to 10 mg/kg, ip administered 30 mins prior to carrageenan-challenge measured after 1 to 5 hrs by hot plate test; format: functional, organism-based
Summary of the method: (§3)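 Doses of 1–10 mg/kg given ip 30 min before intraplantar carrageenan (300 μg/paw). Hot plate held at 55 °C; latency to jump or lick paws recorded at 1, 3 and 5 h, with a 30 s cutoff. Two baseline latencies taken at least 10 min apart. Six mice per group.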

Mus musculus [6] = experiment: Antinociceptive activity in Swiss mouse assessed as inhibition of carrageenan-induced mechanical hyperalgesia at 1 to 3 mg/kg, ip administered 30 mins prior to carrageenan-challenge measured after 5 hrs by electronic pressure-meter test; format: functional, organism-based
Summary of the method: (§4)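 Doses of 1–10 mg/kg given ip 30 min before intraplantar carrageenan (300 μg/paw). Electronic pressure-meter applied to mice on a wire grid floor; paw withdrawal with flinching was the end point, and each value is the average of three readings. Result reported as Δ withdrawal threshold (g) from baseline at 1, 3 and 5 h. Six mice per group; two-way ANOVA.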

Mus musculus [7] = experiment: Neurotoxicity in Swiss mouse assessed as change in motor response at 10 mg/kg, ip after 3.5 hrs by rotarod test (reference value: 180 seconds); format: toxicity, organism-based; design: dose 10 mg/kg, route intraperitoneal; conditions: in vivo
Summary of the method: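 Rota-rod with a 2.5 cm bar at 22 rpm. Mice pre-selected 24 h earlier by staying on the bar for two consecutive 180 s periods. Given 10 mg/kg ip (vehicle 2% DMSO in saline) and tested at 1.5, 3.5 and 5.5 h, with a 180 s cutoff. n = 6.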

Mus musculus [8] = experiment: Antinociceptive activity in Swiss mouse assessed as inhibition of capsaicin-induced thermal hyperalgesia at 10 mg/kg, ip administered 30 mins prior to capsaicin-challenge measured after 1 to 3 hrs by hot plate test; format: functional, organism-based; design: dose 10 mg/kg
Summary of the method: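 Dosed at 10 mg/kg ip 30 min before intraplantar capsaicin (1.6 μg/paw). Mechanical hyperalgesia measured by electronic pressure-meter as Δ withdrawal threshold (g), average of three readings. Thermal hyperalgesia measured as hot-plate latency at 55 °C with a 30 s cutoff. Both read at 1, 3 and 5 h. Six mice per group.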

Mus musculus [9] = experiment: Antinociceptive activity in Swiss mouse assessed as inhibition of capsaicin-induced paw flinching at 10 mg/kg, ip administered 30 mins prior to capsaicin-challenge measured after 5 mins; format: functional, organism-based; design: dose 10 mg/kg
Summary of the method: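 Pretreatment ip 30 min before intraplantar capsaicin (1.6 μg/paw), given after an adaptation period. Mice observed individually for 5 min afterwards. Total flinches and time spent licking the injected paw were scored. Six mice per group; representative of two experiments; one-way ANOVA with Tukey's test.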

Mus musculus [10] = experiment: Hepatotoxicity in Swiss mouse assessed as change in plasma AST level at 10 mg/kg, ip for 7 days; format: toxicity, organism-based; design: dose 10 mg/kg, route intraperitoneal; conditions: in vivo, 168 h
Summary of the method: (§5)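 Mice dosed daily ip at 10 mg/kg for 7 days; vehicle was saline or Tris/HCl pH 8.0. Plasma AST and ALT measured with a diagnostic kit.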

Mus musculus [11] = experiment: Antioxidant activity in Swiss mouse assessed as prevention of carrageenan-induced decrease in 2,2'-Azinobis(3-ethylbenzothiazoline 6-sulfonic acid) scavenging ability at 10 mg/kg, ip administered 30 mins prior to carrageenan-challenge measured after 3 hrs by spectrophotometric analysis; format: functional, organism-based; design: dose 10 mg/kg
Summary of the method: (§6)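 Given at 10 mg/kg ip 30 min before intraplantar carrageenan; plantar skin taken at 3 h, two mice pooled per sample. Tissue homogenized in 1.15% KCl. FRAP: 37 °C for 30 min, absorbance at 595 nm. ABTS: diluted to A730 0.80 in PBS pH 7.4, read at 730 nm after 6 min. Both expressed as Trolox equivalents/mg tissue (Trolox standard 1.5–30 μmol/L final).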

Mus musculus [12] = experiment: Antiinflammatory activity in Swiss mouse assessed as inhibition of carrageenan-induced IL-33 production 10 mg/kg, ip administered 30 mins prior to carrageenan-challenge measured after 3 hrs by ELISA; format: functional, organism-based; design: dose 10 mg/kg; conditions: at 10 mg/kg
Summary of the method: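 Compound given ip in saline 30 min before intraplantar carrageenan (300 μg/paw). Paw skin taken 3 h later and homogenized in 500 μL buffer with protease inhibitors. TNF-α, IL-1β, IL-6, IL-33 and IL-10 measured by ELISA, reported as pg/100 mg tissue. Saline-injected paws served as controls. Six mice per group; representative of two experiments.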

Mus musculus [13] = experiment: Antinociceptive activity in Swiss mouse assessed as inhibition of carrageenan-induced mechanical hyperalgesia at 1 to 3 mg/kg, ip administered 30 mins prior to carrageenan-challenge measured after 3 hrs by electronic pressure-meter test; format: functional, organism-based; summary of the method: as §4
Mus musculus [14] = experiment: Antinociceptive activity in ip dosed Swiss mouse assessed as inhibition of carrageenan-induced mechanical hyperalgesia administered 30 mins prior to carrageenan-challenge measured at 1 to 5 hrs by electronic pressure-meter test; format: functional, organism-based; summary of the method: as §4
Mus musculus [15] = experiment: Antioxidant activity in Swiss mouse assessed as prevention of carrageenan-induced decrease in ferric-reducing ability potential at 10 mg/kg, ip administered 30 mins prior to carrageenan-challenge measured after 3 hrs by spectrophotometric analysis; format: functional, organism-based; design: dose 10 mg/kg; summary of the method: as §6
Mus musculus [16] = experiment: Toxicity in Swiss mouse assessed as change in myeloperoxidase activity in stomach at 10 mg/kg, ip for 7 days by spectrophotometric analysis; format: organism-based; design: dose 10 mg/kg, route intraperitoneal; conditions: in vivo, 168 h
Summary of the method: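 Mice dosed daily ip at 10 mg/kg for 7 days. Stomach homogenized in 50 mM phosphate buffer pH 6.0 with 0.5% HTAB and centrifuged at 16100g. Supernatant mixed with o-dianisidine (0.167 mg/mL) and 0.015% H2O2; read at 450 nm three times within 1 min. Activity expressed as neutrophils ×10⁴/mg tissue against a neutrophil standard curve.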

Mus musculus [17] = experiment: Hepatotoxicity in Swiss mouse assessed as change in plasma ALT level at 10 mg/kg, ip for 7 days; format: toxicity, organism-based; design: dose 10 mg/kg, route intraperitoneal; conditions: in vivo, 168 h; summary of the method: as §5
Mus musculus [18] = experiment: Antinociceptive activity in ip dosed Swiss mouse assessed as inhibition of carrageenan-induced thermal hyperalgesia administered 30 mins prior to carrageenan-challenge measured after 1 to 5 hrs by hot plate test; format: functional, organism-based; summary of the method: as §3

O=c1cc(-c2ccc(O)cc2)oc2c([C@@H]3O[C@H](CO)[C@@H](O)[C@H](O)[C@H]3O)c(O)cc(O)c12 [VITEXIN]
inhibition (Mus musculus [1]): Active | inhibition (Mus musculus [2]): Dose-dependent effect | inhibition (Mus musculus [3]): Active | inhibition (Mus musculus [4]): Active | inhibition (Mus musculus [5]): Active | inhibition (Mus musculus [6]): Active | Time (Mus musculus [7]): 180 s | inhibition (Mus musculus [8]): Active | inhibition (Mus musculus [9]): Active | Activity (Mus musculus [10]): Non-toxic | Activity (Mus musculus [11]): Active | inhibition (Mus musculus [12]): Active | inhibition (Mus musculus [13]): Active | inhibition (Mus musculus [14]): Dose-dependent effect | Activity (Mus musculus [15]): Active | Activity (Mus musculus [16]): Non-toxic | Activity (Mus musculus [17]): Non-toxic | inhibition (Mus musculus [18]): Dose-dependent effect
